Broadly, the inhibition is the drop in the measured response relative to a control, in per cent. The IC50 is the midpoint of a concentration-inhibition curve. One may read the EC50 as the midpoint of the concentration-response curve.

Here are results for six compounds from ChEMBL document CHEMBL6087409, “Synthesis of α-fluorocinnamate derivatives as novel cathepsin S inhibitors with in vitro antiproliferative activity against pancreatic cancer cells” (Bioorg Med Chem, 2024).

Data set [1] has as its target Procathepsin L (Homo sapiens) (UniProt P07711). Description: Inhibition of human cathepsin L using Z-phe-Arg-AMC as substrate at 20 uM by FRET-based enzymatic cleavage assay relative to control.
A further data set concerns BXPC-3. The experiment in a line: Cytotoxicity against human BXPC-3 cells assessed as inhibition of cell growth incubated for 5 days by MTS assay. Particulars: BXPC-3, 120 h. Background: Tetrazolium assays rely on reduction of a dye to a coloured formazan, in cell work by metabolically active cells.
The next data set has as its system CAPAN-1. The experiment in a line: Cytotoxicity against human CAPAN-1 cells assessed as inhibition of cell growth incubated for 5 days by MTS assay. The settings on record: CAPAN-1, 120 h.
Data set [2] can be described thus: Inhibition of recombinant SARS-CoV-2 main protease using Dabcyl-KTSAVLQSGFRKME-Edans as substrate assessed as reduction in proteolytic activity preincubated for 10 mins followed by substrate addition and measured after 10 mins by FRET-based enzymatic cleavage assay. Also noted: species or system Severe acute respiratory syndrome coronavirus 2.
The subject of data set [3] is Severe acute respiratory syndrome coronavirus 2. Description: Inhibition of recombinant SARS-CoV-2 main protease using Dabcyl-KTSAVLQSGFRKME-Edans as substrate assessed as reduction in proteolytic activity at 20 uM preincubated for 10 mins followed by substrate addition and measured after 10 mins by FRET-based enzymatic cleavage assay relative to control. Particulars: time 20.0 min. The gist of the method: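 Recombinant SARS-CoV-2 Mpro at 50 nM final, with 25 µM final substrate and 20 µM final compound, in 20 mM Tris pH 7.5, 0.1 mM EDTA, 1 mM DTT, 200 mM NaCl. Substrate cleavage was followed at 25 °C as rising Edans fluorescence (ex 335/em 493 nm) after release of the Dabcyl quencher.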

The next data set deals with Human coronavirus OC43. Description: Antiviral activity against HCoV-OC43 infected in human HCT-8 cells preincubated with cell for 1 hrs followed by viral infection and measured after 72 hrs by focus forming reduction assay. The class given is functional, organism-based. Particulars: Betacoronavirus 1, HCT-8.
Data set [4] can be described thus: Thiol reactivity of compound in phosphate buffer with N-acetyl cysteine at pH 7.4 assessed as micheal adduct formation measured after 24 hrs by 19F-NMR spectroscopic analysis. The class given is physicochemical. Particulars: pH 7.4, 24 h.
In data set [5] the target is Cathepsin B (Homo sapiens) (UniProt P07858). Description: Inhibition of human cathepsin B using Z-phe-Arg-AMC as substrate at 20 uM by FRET-based enzymatic cleavage assay relative to control.
Data set [6] is described as follows: Thiol reactivity of compound in phosphate buffer with N-acetyl cysteine at pH 7.4 assessed as micheal adduct formation by measuring conversion rate measured after 1 hrs by HPLC-MS analysis. Particulars: pH 7.4, 1 h. The format is physicochemical. The essentials: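 Compound with 1.1 equiv N-acetylcysteine in PBS pH 7.4 containing 10% ACN, stirred 1 h at 37 °C. The mixture was concentrated under reduced pressure, and consumption of starting material and adduct formation were followed by HPLC-MS.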

Data set [7] in a line: Thiol reactivity of compound in phosphate buffer with N-acetyl cysteine at pH 7.4 assessed as micheal adduct formation by measuring conversion rate measured after 24 hrs by HPLC-MS analysis. The class given is physicochemical. The settings on record: pH 7.4, 24 h.

Calls of active or inactive are those of the source. No cut-off for these calls is given here.

Chain of Procathepsin L (Homo sapiens) (P07711 114-333 limits assumed): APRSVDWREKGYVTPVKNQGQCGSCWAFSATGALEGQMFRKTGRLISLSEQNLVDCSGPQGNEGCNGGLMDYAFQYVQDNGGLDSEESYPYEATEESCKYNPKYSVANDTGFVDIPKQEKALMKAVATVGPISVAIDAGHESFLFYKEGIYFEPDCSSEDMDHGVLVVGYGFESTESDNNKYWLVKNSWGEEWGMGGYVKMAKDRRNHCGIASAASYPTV

As for `CCOC(=O)/C(F)=C/c1ccc(NC(=O)[C@H](Cc2ccccc2)NC(=O)OCc2ccccc2)cc1`, the inhibition entry in data set [1] is “inactive”. The IC50 in the data set with BXPC-3 came to 25.9 µM; with CAPAN-1, 40.6 µM.

As to `CCOC(=O)/C=C/c1ccc(NC(=O)[C@H](Cc2ccccc2)NC(=O)OCc2c[nH]c3ccccc23)cc1`, the 50% inhibitory concentration (IC50) in data set [2] is 12.4 µM. Besides, the inhibition in data set [3] came to 60%. The compound further yielded an EC50 in the data set on Human coronavirus OC43 of 9.14 µM.

Turning to `CCOC(=O)/C(F)=C/c1ccc(N)cc1`, in [4], the outcome was Active.

Take `CCOC(=O)/C(F)=C/c1ccc(NC(=O)[C@H](Cc2ccccc2)NC(=O)OCc2c[nH]c3ccccc23)cc1`: the inhibition came out at 20% in [5] and 29% in data set [1]. Further, the Activity in data set [6] was ~ 80%. Besides, the IC50 with BXPC-3 is 5.79 µM; with CAPAN-1 it was 20.8 µM.

For `CCOC(=O)/C=C/c1ccc(NC(=O)[C@H](Cc2ccccc2)NC(=O)OCc2ccccc2)cc1`, in [3], the inhibition amounted to 40%. The Activity in data set [7] amounted to 70%.

For the compound `CCOC(=O)/C(F)=C/c1ccc(NC(=O)[C@H](Cc2ccccc2)NC(=O)c2cc3ccccc3[nH]2)cc1`, the inhibition result in data set [1] is “inactive”. Besides, the IC50 turned out to be 14.1 µM in the data set on BXPC-3 and 28.3 µM in the data set on CAPAN-1.
